Measured values: ChEMBL document CHEMBL5653631, “A Potent and Selective ULK1 Inhibitor Suppresses Autophagy and Sensitizes Cancer Cells to Nutrient Stress” (iScience, 2018)
Calls of active or inactive are those of the source. The calls are words filed in the database; no cut-off is given here.

Experiments:
U2OS = assay: Inhibition of autophagy in human U2OS cells assessed as ATG12-positive puncta formation at 5 uM incubated for 2.5 hrs in presence of AZD8055 by Fluorescent microscopy based analysis; type: functional, cell-based
Summary of the method: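 U2OS cells treated 2.5 hr with vehicle or 100 nM AZD8055, with or without 5 μM inhibitor; fixed and immunostained for endogenous ATG12; ATG12-positive puncta (phagophores) assessed by fluorescence microscopy.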

[1] = target: 5'-AMP-activated protein kinase catalytic subunit alpha-1 (Homo sapiens) (UniProt Q13131); assay: Inhibition of human recombinant AMPKa1 at 40 nM in presence of ATP by radiometric assay relative to control
Chain of 5'-AMP-activated protein kinase catalytic subunit alpha-1 (Homo sapiens) (Q13131 whole entry, looked up): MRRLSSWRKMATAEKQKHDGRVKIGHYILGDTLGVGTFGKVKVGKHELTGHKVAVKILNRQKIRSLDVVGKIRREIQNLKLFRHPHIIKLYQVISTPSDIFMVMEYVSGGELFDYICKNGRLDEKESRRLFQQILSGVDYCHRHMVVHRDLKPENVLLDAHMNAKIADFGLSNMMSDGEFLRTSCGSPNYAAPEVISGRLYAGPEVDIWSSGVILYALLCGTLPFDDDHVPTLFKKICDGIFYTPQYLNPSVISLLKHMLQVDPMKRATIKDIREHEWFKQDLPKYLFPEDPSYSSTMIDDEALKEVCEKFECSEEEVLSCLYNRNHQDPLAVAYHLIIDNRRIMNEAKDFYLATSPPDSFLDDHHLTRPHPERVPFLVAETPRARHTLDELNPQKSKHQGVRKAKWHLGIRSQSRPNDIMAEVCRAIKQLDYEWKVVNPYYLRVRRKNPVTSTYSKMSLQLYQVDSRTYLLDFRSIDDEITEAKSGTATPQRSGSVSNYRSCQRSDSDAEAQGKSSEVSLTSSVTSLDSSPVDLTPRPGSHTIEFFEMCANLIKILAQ
Summary of the method: (§1)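 Panel of 327 recombinant human kinases, each assayed in vitro by radiometric activity assay in duplicate at a single inhibitor concentration per compound, chosen with reference to its ULK1 inhibition. Activity remaining was expressed as percent of vehicle control, and percent inhibition was calculated as 100 minus percent activity remaining.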

[2] = target: T1, Ephrin type-B receptor 2 (Homo sapiens) (UniProt P29323); assay: Inhibition of human recombinant EphB2 at 40 nM related to control ULK1
T1 sequence (whole entry): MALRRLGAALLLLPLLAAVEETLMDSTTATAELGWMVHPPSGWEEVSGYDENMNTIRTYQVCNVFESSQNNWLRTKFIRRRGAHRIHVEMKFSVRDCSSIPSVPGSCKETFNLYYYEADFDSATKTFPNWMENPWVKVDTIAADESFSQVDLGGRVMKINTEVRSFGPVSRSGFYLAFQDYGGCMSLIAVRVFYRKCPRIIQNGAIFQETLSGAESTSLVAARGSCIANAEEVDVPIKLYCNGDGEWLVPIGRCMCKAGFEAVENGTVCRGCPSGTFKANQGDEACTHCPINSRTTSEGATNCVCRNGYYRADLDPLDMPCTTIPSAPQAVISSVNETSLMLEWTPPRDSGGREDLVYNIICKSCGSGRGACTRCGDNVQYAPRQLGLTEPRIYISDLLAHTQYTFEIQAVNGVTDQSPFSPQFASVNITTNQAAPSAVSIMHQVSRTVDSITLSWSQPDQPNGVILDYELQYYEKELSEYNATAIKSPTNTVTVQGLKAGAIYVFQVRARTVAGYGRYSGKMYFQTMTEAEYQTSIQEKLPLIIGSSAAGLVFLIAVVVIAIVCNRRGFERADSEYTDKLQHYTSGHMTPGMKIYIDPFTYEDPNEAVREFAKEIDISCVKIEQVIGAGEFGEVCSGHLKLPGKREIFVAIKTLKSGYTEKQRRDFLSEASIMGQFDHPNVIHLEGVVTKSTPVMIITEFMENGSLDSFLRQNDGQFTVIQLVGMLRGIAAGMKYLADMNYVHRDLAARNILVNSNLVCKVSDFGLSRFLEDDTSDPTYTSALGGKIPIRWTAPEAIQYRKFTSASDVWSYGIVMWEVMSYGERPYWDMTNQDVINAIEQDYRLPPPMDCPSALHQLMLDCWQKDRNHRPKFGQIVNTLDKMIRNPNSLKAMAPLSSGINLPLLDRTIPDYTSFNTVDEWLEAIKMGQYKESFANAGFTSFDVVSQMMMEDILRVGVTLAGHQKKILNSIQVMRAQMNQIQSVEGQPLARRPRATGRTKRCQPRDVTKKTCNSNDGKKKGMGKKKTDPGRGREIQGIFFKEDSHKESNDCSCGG

[3] = target: Tyrosine-protein kinase HCK (Homo sapiens) (UniProt P08631); assay: Inhibition of human recombinant HCK at 40 nM related to control ULK1
[4] = target: Wee1-like protein kinase 2 (Homo sapiens) (UniProt P0C1S8); assay: Inhibition of human recombinant Wee1B at 40 nM related to control ULK1
Chain of Wee1-like protein kinase 2 (Homo sapiens) (P0C1S8 whole entry, looked up): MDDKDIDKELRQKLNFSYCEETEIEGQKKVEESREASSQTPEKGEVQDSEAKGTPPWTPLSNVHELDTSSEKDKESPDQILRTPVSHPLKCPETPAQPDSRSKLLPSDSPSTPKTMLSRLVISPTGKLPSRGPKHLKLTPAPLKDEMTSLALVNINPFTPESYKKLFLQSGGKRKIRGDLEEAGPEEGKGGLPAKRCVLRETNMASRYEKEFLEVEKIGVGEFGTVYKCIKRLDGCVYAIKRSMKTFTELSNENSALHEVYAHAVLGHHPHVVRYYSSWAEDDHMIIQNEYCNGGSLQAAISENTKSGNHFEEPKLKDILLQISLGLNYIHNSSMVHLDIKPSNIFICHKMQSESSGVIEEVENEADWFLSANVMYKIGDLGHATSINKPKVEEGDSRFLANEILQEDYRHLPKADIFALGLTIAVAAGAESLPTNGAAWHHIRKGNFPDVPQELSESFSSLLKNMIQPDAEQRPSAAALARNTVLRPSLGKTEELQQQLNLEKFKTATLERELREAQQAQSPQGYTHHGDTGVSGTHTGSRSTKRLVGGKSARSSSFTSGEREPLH

[5] = target: T2, Tyrosine-protein kinase TXK (Homo sapiens) (UniProt P42681); assay: Inhibition of human recombinant TXK at 500 nM related to control ULK1
T2 sequence (whole entry): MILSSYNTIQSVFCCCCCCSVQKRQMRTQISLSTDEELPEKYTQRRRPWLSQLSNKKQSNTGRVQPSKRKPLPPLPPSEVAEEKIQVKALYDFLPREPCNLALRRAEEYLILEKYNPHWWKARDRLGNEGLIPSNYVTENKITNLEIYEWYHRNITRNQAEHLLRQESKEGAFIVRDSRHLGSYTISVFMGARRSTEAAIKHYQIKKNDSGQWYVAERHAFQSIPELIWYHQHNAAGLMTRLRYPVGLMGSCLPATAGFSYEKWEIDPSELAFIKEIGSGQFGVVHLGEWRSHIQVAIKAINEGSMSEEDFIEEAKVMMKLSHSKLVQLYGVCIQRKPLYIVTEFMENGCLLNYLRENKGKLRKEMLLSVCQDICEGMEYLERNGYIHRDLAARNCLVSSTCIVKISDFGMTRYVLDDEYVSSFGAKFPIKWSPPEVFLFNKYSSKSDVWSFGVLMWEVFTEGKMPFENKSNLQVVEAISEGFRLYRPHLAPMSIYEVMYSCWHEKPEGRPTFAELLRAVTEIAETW

[6] = target: Protein kinase C beta type (Homo sapiens) (UniProt P05771); assay: Inhibition of human recombinant PKCb at 15 nM in presence of ATP by radiometric assay relative to control
Chain of Protein kinase C beta type (Homo sapiens) (P05771 2-671 limits assumed): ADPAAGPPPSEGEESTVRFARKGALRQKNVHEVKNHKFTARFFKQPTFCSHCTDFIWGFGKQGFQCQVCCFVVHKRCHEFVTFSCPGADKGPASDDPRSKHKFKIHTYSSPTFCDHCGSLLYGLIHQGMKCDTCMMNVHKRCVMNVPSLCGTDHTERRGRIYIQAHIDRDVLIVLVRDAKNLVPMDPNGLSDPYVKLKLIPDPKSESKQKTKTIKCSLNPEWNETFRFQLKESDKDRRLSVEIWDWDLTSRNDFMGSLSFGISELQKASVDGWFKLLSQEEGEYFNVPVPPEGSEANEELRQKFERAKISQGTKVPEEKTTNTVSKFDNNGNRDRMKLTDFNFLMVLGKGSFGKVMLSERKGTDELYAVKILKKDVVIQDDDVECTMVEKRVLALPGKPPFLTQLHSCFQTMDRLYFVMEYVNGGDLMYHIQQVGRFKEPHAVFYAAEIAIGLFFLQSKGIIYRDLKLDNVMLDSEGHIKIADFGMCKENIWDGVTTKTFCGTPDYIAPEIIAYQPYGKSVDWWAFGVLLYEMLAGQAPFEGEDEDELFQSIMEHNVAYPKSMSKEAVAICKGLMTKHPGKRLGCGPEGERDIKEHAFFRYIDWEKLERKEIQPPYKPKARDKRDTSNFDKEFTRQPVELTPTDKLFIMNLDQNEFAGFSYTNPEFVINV

[7] = target: Myosin light chain kinase 2, skeletal/cardiac muscle (Homo sapiens) (UniProt Q9H1R3); assay: Inhibition of human recombinant skMLCK at 15 nM in presence of ATP by radiometric assay relative to control
Chain of Myosin light chain kinase 2, skeletal/cardiac muscle (Homo sapiens) (Q9H1R3 whole entry): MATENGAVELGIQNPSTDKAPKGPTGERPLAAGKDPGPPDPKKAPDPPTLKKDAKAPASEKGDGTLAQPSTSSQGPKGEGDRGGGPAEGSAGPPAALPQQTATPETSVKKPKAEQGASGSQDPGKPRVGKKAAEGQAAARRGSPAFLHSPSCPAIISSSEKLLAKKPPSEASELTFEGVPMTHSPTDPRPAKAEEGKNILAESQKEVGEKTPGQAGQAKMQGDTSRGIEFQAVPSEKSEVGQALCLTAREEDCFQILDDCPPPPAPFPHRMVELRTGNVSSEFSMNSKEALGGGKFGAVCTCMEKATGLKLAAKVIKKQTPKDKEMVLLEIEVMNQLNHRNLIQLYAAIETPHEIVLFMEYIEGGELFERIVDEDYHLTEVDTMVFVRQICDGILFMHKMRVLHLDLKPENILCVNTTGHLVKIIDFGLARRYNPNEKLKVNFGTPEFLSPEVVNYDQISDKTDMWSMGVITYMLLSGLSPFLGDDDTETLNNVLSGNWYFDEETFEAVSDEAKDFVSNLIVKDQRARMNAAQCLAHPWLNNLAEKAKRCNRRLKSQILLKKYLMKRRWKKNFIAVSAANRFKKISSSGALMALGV

[8] = target: Serine/threonine-protein kinase ATR (Homo sapiens) (UniProt Q13535); assay: Inhibition of human recombinant ATR at 15 nM related to control ULK1; summary of the method: as §1
Chain of Serine/threonine-protein kinase ATR (Homo sapiens) (Q13535 whole entry, looked up): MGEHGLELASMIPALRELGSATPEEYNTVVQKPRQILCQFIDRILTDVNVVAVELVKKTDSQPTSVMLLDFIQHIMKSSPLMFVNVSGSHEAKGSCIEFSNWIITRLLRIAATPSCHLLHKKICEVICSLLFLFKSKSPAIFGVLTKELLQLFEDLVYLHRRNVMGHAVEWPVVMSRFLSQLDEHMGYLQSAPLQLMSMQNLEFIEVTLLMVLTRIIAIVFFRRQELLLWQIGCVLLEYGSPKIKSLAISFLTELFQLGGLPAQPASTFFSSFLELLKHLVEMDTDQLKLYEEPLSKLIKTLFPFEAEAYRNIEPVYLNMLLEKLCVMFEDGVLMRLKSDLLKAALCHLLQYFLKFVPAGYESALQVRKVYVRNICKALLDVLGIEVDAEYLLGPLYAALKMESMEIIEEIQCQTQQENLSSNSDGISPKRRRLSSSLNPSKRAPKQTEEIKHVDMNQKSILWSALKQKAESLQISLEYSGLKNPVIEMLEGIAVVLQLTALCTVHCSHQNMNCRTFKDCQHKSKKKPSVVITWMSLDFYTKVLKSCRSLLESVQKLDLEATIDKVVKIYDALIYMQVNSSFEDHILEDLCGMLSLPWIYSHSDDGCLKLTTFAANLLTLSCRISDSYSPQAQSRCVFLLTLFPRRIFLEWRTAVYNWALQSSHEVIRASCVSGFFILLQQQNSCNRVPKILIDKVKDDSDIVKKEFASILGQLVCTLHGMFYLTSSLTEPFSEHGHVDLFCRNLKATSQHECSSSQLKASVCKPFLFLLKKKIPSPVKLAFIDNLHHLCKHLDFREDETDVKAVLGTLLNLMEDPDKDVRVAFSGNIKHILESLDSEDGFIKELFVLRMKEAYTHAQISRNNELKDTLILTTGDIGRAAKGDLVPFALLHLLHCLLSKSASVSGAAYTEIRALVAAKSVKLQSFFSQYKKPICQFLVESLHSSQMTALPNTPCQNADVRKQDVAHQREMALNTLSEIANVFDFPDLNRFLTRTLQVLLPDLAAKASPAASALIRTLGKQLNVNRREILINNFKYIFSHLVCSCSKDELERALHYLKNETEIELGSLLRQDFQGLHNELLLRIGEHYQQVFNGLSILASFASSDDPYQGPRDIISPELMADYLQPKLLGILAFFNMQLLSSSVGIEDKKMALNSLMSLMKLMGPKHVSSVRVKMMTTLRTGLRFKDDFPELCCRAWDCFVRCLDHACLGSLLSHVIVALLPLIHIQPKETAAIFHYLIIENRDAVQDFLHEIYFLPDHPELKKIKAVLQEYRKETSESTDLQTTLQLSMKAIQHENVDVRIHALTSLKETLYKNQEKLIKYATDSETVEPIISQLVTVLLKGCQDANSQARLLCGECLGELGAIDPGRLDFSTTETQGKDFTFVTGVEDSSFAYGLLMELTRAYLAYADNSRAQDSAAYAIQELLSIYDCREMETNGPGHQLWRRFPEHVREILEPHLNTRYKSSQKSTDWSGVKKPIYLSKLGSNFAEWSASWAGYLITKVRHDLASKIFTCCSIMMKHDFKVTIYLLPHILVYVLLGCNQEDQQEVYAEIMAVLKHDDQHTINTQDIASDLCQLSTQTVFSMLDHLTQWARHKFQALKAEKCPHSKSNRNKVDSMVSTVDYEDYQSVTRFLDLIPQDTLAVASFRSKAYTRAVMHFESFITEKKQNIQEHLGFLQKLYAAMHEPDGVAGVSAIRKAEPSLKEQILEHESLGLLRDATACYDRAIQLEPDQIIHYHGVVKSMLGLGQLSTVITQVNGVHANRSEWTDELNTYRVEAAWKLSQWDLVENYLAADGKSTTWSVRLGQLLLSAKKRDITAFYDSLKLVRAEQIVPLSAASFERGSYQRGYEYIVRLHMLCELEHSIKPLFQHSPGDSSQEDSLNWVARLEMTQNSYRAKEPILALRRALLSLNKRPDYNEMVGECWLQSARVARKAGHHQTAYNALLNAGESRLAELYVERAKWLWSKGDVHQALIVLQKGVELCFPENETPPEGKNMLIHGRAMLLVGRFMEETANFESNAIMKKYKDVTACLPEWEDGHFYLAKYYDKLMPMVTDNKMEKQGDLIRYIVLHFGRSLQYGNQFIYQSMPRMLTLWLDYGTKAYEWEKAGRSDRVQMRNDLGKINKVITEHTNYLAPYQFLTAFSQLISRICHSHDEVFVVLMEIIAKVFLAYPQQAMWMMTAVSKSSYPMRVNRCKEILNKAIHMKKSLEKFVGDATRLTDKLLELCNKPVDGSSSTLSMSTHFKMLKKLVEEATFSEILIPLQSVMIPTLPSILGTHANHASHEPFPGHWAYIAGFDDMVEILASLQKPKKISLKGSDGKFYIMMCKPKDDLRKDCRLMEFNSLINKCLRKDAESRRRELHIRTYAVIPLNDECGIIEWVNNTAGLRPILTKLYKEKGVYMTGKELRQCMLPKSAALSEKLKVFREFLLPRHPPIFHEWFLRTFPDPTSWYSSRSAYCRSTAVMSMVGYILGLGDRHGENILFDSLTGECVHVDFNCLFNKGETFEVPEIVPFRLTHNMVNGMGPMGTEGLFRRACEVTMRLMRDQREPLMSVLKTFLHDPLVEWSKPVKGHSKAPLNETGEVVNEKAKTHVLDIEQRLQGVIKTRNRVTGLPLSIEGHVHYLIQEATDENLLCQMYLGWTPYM

[9] = target: Calcium/calmodulin-dependent protein kinase type 1B (Homo sapiens) (UniProt Q6P2M8); assay: Inhibition of human recombinant CaMK1b at 15 nM related to control ULK1
[10] = target: T3, Serine/threonine-protein kinase 3 (Homo sapiens) (UniProt Q13188); assay: Inhibition of human recombinant MST2 at 15 nM related to control ULK1
T3 sequence (whole entry): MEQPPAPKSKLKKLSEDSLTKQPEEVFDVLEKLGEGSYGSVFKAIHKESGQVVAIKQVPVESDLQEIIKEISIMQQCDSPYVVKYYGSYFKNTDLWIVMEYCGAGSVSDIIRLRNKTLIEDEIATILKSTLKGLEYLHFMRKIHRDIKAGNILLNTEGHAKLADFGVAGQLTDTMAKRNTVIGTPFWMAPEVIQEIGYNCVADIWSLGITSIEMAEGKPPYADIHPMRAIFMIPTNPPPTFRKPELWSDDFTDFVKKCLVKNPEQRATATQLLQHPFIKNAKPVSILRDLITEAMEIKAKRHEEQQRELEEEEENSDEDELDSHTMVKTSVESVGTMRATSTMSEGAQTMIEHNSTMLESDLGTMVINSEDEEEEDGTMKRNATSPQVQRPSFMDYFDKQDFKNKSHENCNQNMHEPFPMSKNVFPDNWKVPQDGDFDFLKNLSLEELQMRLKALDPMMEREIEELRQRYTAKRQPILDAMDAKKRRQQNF

O=C(N[C@@H](C1CC1)C(F)(F)F)c1cc(-c2cnn3cc(-c4ccc(F)cc4)cnc23)cs1
inhibition (U2OS): Active | inhibition [1]: 8% | fold change (FC) [2]: 0.05 | fold change (FC) [3]: 0 | fold change (FC) [4]: 0

CNC(=O)c1ccccc1Oc1nc(Nc2cc(OC)c(OC)c(OC)c2)ncc1Br
fold change (FC) [5]: 0.23

CC(C)[C@H](NC(=O)c1cc(-c2cnn3cc(-c4ccc(OCCN5CCCCC5)cc4)cnc23)cs1)C(F)(F)F
inhibition [6]: 0% | inhibition [7]: 11% | fold change (FC) [8]: 0.05 | fold change (FC) [9]: 0 | fold change (FC) [10]: 0.03
